Experimental data: ChEMBL document CHEMBL1133105, “Antimalarial, antitrypanosomal, and antileishmanial activities and cytotoxicity of bis(9-amino-6-chloro-2-methoxyacridines): influence of the linker” (J Med Chem, 2000)

System: Trypanosoma brucei
Assay: Percentage of activity against Trypanosoma brucei at 12.5 uM
Type: functional
Conditions: not given
Method in brief: (§1)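 Bloodstream-form T. brucei in HMI-9 medium, 10 000 parasites/well, exposed to 12.5, 6.25, 3.13 and 1.56 µM drug for 4 days. Read-out is % inhibition of parasite multiplication. Macrophage toxicity judged on mouse primary peritoneal macrophages.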

Row | SMILES | Inhibition of parasite multiplication [%]
1 | COc1ccc2nc3cc(Cl)ccc3c(NCCCN(CCCNc3c4ccc(Cl)cc4nc4ccc(OC)cc34)C(=O)C(C)N)c2c1 (centres undefined) | 100
2 | COc1ccc2nc3cc(Cl)ccc3c(NCCCN(CCCNc3c4ccc(Cl)cc4nc4ccc(OC)cc34)C(=O)CCC(=O)O)c2c1 | 100

System: Leishmania infantum
Assay: Percentage of activity against Leishmania infantum 6.25 uM
Type: functional
Conditions: not given
Method in brief: (§2)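 Starch-stimulated mouse peritoneal macrophages, 30 000/well, infected after 24 h with spleen-derived L. infantum amastigotes (10:1) together with 2-fold drug dilutions (12.5–1.56 µM). Incubated 7 days at 37 °C, 5% CO2. Wright-stained slides scored microscopically as % reduction of total parasite load or of infected macrophages. Uninfected treated cultures judged microscopically for macrophage toxicity.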

Row | SMILES | Antileishmanial activity (% reduction of parasite load) [%]
3 | COc1ccc2nc3cc(Cl)ccc3c(NCCCN(CCCNc3c4ccc(Cl)cc4nc4ccc(OC)cc34)C(=O)C(C)N)c2c1 (centres undefined) | 0
4 | COc1ccc2nc3cc(Cl)ccc3c(NCCCN(CCCNc3c4ccc(Cl)cc4nc4ccc(OC)cc34)C(=O)CCC(=O)O)c2c1 | 0

System: Trypanosoma cruzi
Assay: Percentage of activity against Trypanosoma cruzi at 1.56 uM
Type: functional
Conditions: not given
Method in brief: (§3)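 Mouse peritoneal macrophages, 30 000/well, infected after 24 h with about 100 000 T. cruzi trypomastigotes per well plus 2-fold drug dilutions (12.5–1.56 µM). Incubated 4 days at 37 °C, 5% CO2. Methanol-fixed, Giemsa-stained and scored microscopically as % reduction of total parasite load (free trypomastigotes plus intracellular amastigotes) versus untreated controls.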

Row | SMILES | Parasite load reduction [%]
5 | COc1ccc2nc3cc(Cl)ccc3c(NCCCN(CCCNc3c4ccc(Cl)cc4nc4ccc(OC)cc34)C(=O)C(C)N)c2c1 (centres undefined) | 0
6 | COc1ccc2nc3cc(Cl)ccc3c(NCCCN(CCCNc3c4ccc(Cl)cc4nc4ccc(OC)cc34)C(=O)CCC(=O)O)c2c1 | 0

System: Plasmodium falciparum
Assay: In vitro sensitivity for Plasmodium falciparum FcB1R
Type: functional, organism-based
Conditions: not given
Method in brief: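 Asynchronous P. falciparum cultures in human erythrocytes (0.5% parasitemia, 1% haematocrit) exposed to serially diluted drug for 24 h at 37 °C. [3H]hypoxanthine (0.5 µCi/well) then added for a further 24 h. Uptake compared with drug-free controls on the same plate. IC50 taken from the concentration–response curve, averaged over independent experiments. DMSO ≤0.1%.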

Row | SMILES | IC50 [nM]
7 | COc1ccc2nc3cc(Cl)ccc3c(NCCCN(CCCNc3c4ccc(Cl)cc4nc4ccc(OC)cc34)C(=O)C(C)N)c2c1 (centres undefined) | > 500
8 | COc1ccc2nc3cc(Cl)ccc3c(NCCCN(CCCNc3c4ccc(Cl)cc4nc4ccc(OC)cc34)C(=O)CCC(=O)O)c2c1 | 270

System: Trypanosoma cruzi
Assay: Percentage of activity against Trypanosoma cruzi at 12.5 uM
Type: functional
Conditions: not given
Method in brief: as §3

Row | SMILES | T. cruzi parasite load reduction [%]
9 | COc1ccc2nc3cc(Cl)ccc3c(NCCCN(CCCNc3c4ccc(Cl)cc4nc4ccc(OC)cc34)C(=O)C(C)N)c2c1 (centres undefined) | 0
10 | COc1ccc2nc3cc(Cl)ccc3c(NCCCN(CCCNc3c4ccc(Cl)cc4nc4ccc(OC)cc34)C(=O)CCC(=O)O)c2c1 | 0

System: Trypanosoma cruzi
Assay: Percentage of activity against Trypanosoma cruzi at 6.25 uM Concentration
Type: functional
Conditions: not given
Method in brief: as §3

Row | SMILES | Reduction of T. cruzi parasite load [%]
11 | COc1ccc2nc3cc(Cl)ccc3c(NCCCN(CCCNc3c4ccc(Cl)cc4nc4ccc(OC)cc34)C(=O)C(C)N)c2c1 (centres undefined) | 0
12 | COc1ccc2nc3cc(Cl)ccc3c(NCCCN(CCCNc3c4ccc(Cl)cc4nc4ccc(OC)cc34)C(=O)CCC(=O)O)c2c1 | 0

System: Leishmania infantum
Assay: Percentage of activity against Leishmania infantum at 1.56 uM
Type: functional
Conditions: not given
Method in brief: as §2

Row | SMILES | Antileishmanial activity (% reduction of parasite load) [%]
13 | COc1ccc2nc3cc(Cl)ccc3c(NCCCN(CCCNc3c4ccc(Cl)cc4nc4ccc(OC)cc34)C(=O)C(C)N)c2c1 (centres undefined) | 0
14 | COc1ccc2nc3cc(Cl)ccc3c(NCCCN(CCCNc3c4ccc(Cl)cc4nc4ccc(OC)cc34)C(=O)CCC(=O)O)c2c1 | 0

System: Trypanosoma brucei
Assay: Percentage of activity against Trypanosoma brucei at 1.56 uM
Type: functional
Conditions: not given
Method in brief: as §1

Row | SMILES | Percent inhibition of parasite multiplication [%]
15 | COc1ccc2nc3cc(Cl)ccc3c(NCCCN(CCCNc3c4ccc(Cl)cc4nc4ccc(OC)cc34)C(=O)C(C)N)c2c1 (centres undefined) | 100
16 | COc1ccc2nc3cc(Cl)ccc3c(NCCCN(CCCNc3c4ccc(Cl)cc4nc4ccc(OC)cc34)C(=O)CCC(=O)O)c2c1 | 60

System: Leishmania infantum
Assay: In Vitro evaluation for the percentage of activity towards Leishmania infantum at 12.5 uM Concentration
Type: functional
Conditions: not given
Method in brief: as §2

Row | SMILES | Percent inhibition of Leishmania infantum [%]
17 | COc1ccc2nc3cc(Cl)ccc3c(NCCCN(CCCNc3c4ccc(Cl)cc4nc4ccc(OC)cc34)C(=O)C(C)N)c2c1 (centres undefined) | 0
18 | COc1ccc2nc3cc(Cl)ccc3c(NCCCN(CCCNc3c4ccc(Cl)cc4nc4ccc(OC)cc34)C(=O)CCC(=O)O)c2c1 | 0

System: Trypanosoma cruzi
Assay: Percentage of activity against Trypanosoma cruzi at 3.13 uM
Type: functional
Conditions: not given
Method in brief: as §3

Row | SMILES | Reduction of T. cruzi parasite load [%]
19 | COc1ccc2nc3cc(Cl)ccc3c(NCCCN(CCCNc3c4ccc(Cl)cc4nc4ccc(OC)cc34)C(=O)C(C)N)c2c1 (centres undefined) | 0
20 | COc1ccc2nc3cc(Cl)ccc3c(NCCCN(CCCNc3c4ccc(Cl)cc4nc4ccc(OC)cc34)C(=O)CCC(=O)O)c2c1 | 0

System: Leishmania infantum
Assay: Percentage of activity against Leishmania infantum at 3.13 uM
Type: functional
Conditions: not given
Method in brief: as §2

Row | SMILES | Percent antileishmanial activity (reduction of parasite load) [%]
21 | COc1ccc2nc3cc(Cl)ccc3c(NCCCN(CCCNc3c4ccc(Cl)cc4nc4ccc(OC)cc34)C(=O)C(C)N)c2c1 (centres undefined) | 0
22 | COc1ccc2nc3cc(Cl)ccc3c(NCCCN(CCCNc3c4ccc(Cl)cc4nc4ccc(OC)cc34)C(=O)CCC(=O)O)c2c1 | 0

System: MRC5
Assay: Cytotoxicity on MRC-5 cells at 25 uM
Type: functional
Conditions: Homo sapiens
Method in brief: (§4)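 MRC-5 human diploid embryonic lung cells seeded at 5 000/well, washed after 24 h, then given 2-fold drug dilutions (25, 12.5, 6.25, 3.13 µM) in RPMI + 5% FCS, final DMSO below 0.5%. Incubated 7 days at 37 °C, 5% CO2. MTT colorimetric read-out, scored as % reduction of absorbance at 540 nm versus untreated controls.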

Row | SMILES | cytotoxicity at 25 µM [%]
23 | COc1ccc2nc3cc(Cl)ccc3c(NCCCN(CCCNc3c4ccc(Cl)cc4nc4ccc(OC)cc34)C(=O)C(C)N)c2c1 (centres undefined) | 100
24 | COc1ccc2nc3cc(Cl)ccc3c(NCCCN(CCCNc3c4ccc(Cl)cc4nc4ccc(OC)cc34)C(=O)CCC(=O)O)c2c1 | 0

System: Trypanosoma brucei
Assay: Percentage of activity against Trypanosoma brucei at 6.25 uM
Type: functional
Conditions: not given
Method in brief: as §1

Row | SMILES | Inhibition of parasite multiplication [%]
25 | COc1ccc2nc3cc(Cl)ccc3c(NCCCN(CCCNc3c4ccc(Cl)cc4nc4ccc(OC)cc34)C(=O)C(C)N)c2c1 (centres undefined) | 100
26 | COc1ccc2nc3cc(Cl)ccc3c(NCCCN(CCCNc3c4ccc(Cl)cc4nc4ccc(OC)cc34)C(=O)CCC(=O)O)c2c1 | 95

System: Trypanosoma brucei
Assay: Percentage of activity against Trypanosoma brucei at 3.13 uM
Type: functional
Conditions: not given
Method in brief: as §1

Row | SMILES | Parasite growth inhibition [%]
27 | COc1ccc2nc3cc(Cl)ccc3c(NCCCN(CCCNc3c4ccc(Cl)cc4nc4ccc(OC)cc34)C(=O)C(C)N)c2c1 (centres undefined) | 100
28 | COc1ccc2nc3cc(Cl)ccc3c(NCCCN(CCCNc3c4ccc(Cl)cc4nc4ccc(OC)cc34)C(=O)CCC(=O)O)c2c1 | 80

System: MRC5
Assay: Cytotoxicity on MRC-5 cells at 12.5 uM
Type: functional
Conditions: Homo sapiens
Method in brief: as §4

Row | SMILES | cytotoxicity at 12.5 µM [%]
29 | COc1ccc2nc3cc(Cl)ccc3c(NCCCN(CCCNc3c4ccc(Cl)cc4nc4ccc(OC)cc34)C(=O)C(C)N)c2c1 (centres undefined) | 100
30 | COc1ccc2nc3cc(Cl)ccc3c(NCCCN(CCCNc3c4ccc(Cl)cc4nc4ccc(OC)cc34)C(=O)CCC(=O)O)c2c1 | 0

System: MRC5
Assay: Cytotoxicity on MRC-5 cells at 6.25 uM
Type: functional
Conditions: Homo sapiens
Method in brief: as §4

Row | SMILES | cytotoxicity at 6.25 µM [%]
31 | COc1ccc2nc3cc(Cl)ccc3c(NCCCN(CCCNc3c4ccc(Cl)cc4nc4ccc(OC)cc34)C(=O)C(C)N)c2c1 (centres undefined) | 40
32 | COc1ccc2nc3cc(Cl)ccc3c(NCCCN(CCCNc3c4ccc(Cl)cc4nc4ccc(OC)cc34)C(=O)CCC(=O)O)c2c1 | 0

System: MRC5
Assay: Cytotoxicity on MRC-5 cells at 3.13 uM
Type: functional
Conditions: Homo sapiens
Method in brief: as §4

Row | SMILES | cytotoxicity at 3.13 µM [%]
33 | COc1ccc2nc3cc(Cl)ccc3c(NCCCN(CCCNc3c4ccc(Cl)cc4nc4ccc(OC)cc34)C(=O)C(C)N)c2c1 (centres undefined) | 20
34 | COc1ccc2nc3cc(Cl)ccc3c(NCCCN(CCCNc3c4ccc(Cl)cc4nc4ccc(OC)cc34)C(=O)CCC(=O)O)c2c1 | 0
